Assay results taken from the EternaBench riboswitch data.

Tested on: MS2 coat protein
Experiment: apparent Kd, MS2 coat protein; higher = weaker binding; RNA-MaP array; FMN 200 µM where present
How it was run: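 On Illumina sequencing-chip clusters, designs were transcribed by stalled E. coli RNA polymerase and titrated with SNAP-549-labelled MS2 coat protein (0.7 or 1.5 nM, doubling to 3 µM), without and then with constant ligand, in 100 mM Tris-HCl pH 7.5, 80 mM KCl, 4 mM MgCl2, BSA, DTT, yeast tRNA and Tween-20. Apparent Kd is the median of filtered per-cluster curve fits to green signal normalised to red-channel RNA signal and control-cluster median Fmax.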

[1] = designed as: ON switch for flavin mononucleotide, no ligand
[2] = ligand present: flavin mononucleotide, designed as: ON switch for flavin mononucleotide
[3] = designed as: OFF switch for flavin mononucleotide, no ligand
[4] = ligand present: flavin mononucleotide, designed as: OFF switch for flavin mononucleotide

Sequence | apparent Kd [1] [nM] | apparent Kd [2] [nM] | apparent Kd [3] [nM] | apparent Kd [4] [nM]
AUAUGGGCUAACAUGAGGAUCACCCAUGUGUUAUACUUAAUAUAGGAUAUGUUUAUACUUUUUGGGCAGAAGGAUGGCCCAUAU | 67.9 | 68.7 |  | 
UUACUACAUGUAGGAUAUGCGUGGCGAAGCUAUGCAGAAGGACAUGAGGAUCACCCAUGUUUUAGCGUCUGCGUACAGAUGCGU |  |  | 19 | 28.4
AGCUGUGGCCGAGGAUAUCAAGAACCAUGGAAAACCAUGGAACCUUGACAUGAGGAUCACCCAUGUGAGAAGGCGGUCUCAGCA |  |  | 14.4 | 11.7
AAUAGGGUCGUAAUAGCUAGCACAUGAGGAUCACCCAUGUACAGAAGGCGAGCCAAGGCGGCAAUCGAGGAUAUGUAGCAGGGU |  |  | 19.5 | 29.9
CCGGUAUAGGAGGAUAUAGGAGUCGAUAGACACCUAGAAGGCCUGACAUGAGGAUCACCCAUGUGUCCUACCGG |  |  | 17 | 20
GCUAGUCAUGUCAGGAUAUGCAGAUCCUUGGAUCUGCAGAAGGGACAUGAGGAUCACCCAUGUGCCUAGCUAGC |  |  | 41 | 317
GUACUUGUGCAGAAGGGCAUUGAAUUAGGUUUUUAGGUUGAUCAGAAAUGCAGGAUAUGUUAAACAUGAGGAUCACCCAUGUAC | 66.3 | 13.7 |  | 
GUGUAGAUAGGAUAUGCUUUGAGCUUAUGAGAGUAUGCUCGACAUGAGGAUCACCCAUGUAGAAGGGUUUACAC |  |  |  | 52.5
GGACAGUAAGGAUAUUGAGUCGGACAACGCCGACAGCUAGUCGAGAAGGUACAUGAGGAUCACCCAUGUCAAGU |  |  | 19.8 | 18
GCCUAGCCCAGGCCCACGGCAUCACAGGAUAUGCCGAUAACAUGAGGAUCACCCAUGUCAACUCCGCAGAAGGGUGAUAUCGUG | 174 | 28.8 |  | 
GAAACCUAGUCAGGAUAUCGGGCAAUAAUUGCACGAGAAGGGACAUGAGGAUCACCCAUGUACACCUCUGGUGAGUCUCGCAGG |  |  | 24.4 | 73.6
UUAUACGUUGAGGAUAUGCGACUGUUUUAAGUUGUAGAAGGCGAUACAUGAGGAUCACCCAUGUUUAUGGGCAU |  |  | 240 | 327
AUUCCCGGUGUUAGGAUAUCCAACGCCCACGCGAUGGAGAAGGGACAUGAGGAUCACCCAUGUAGAGCUGCAUC |  |  | 14.3 | 14.5
CCGGAAUCCUAGGAUAUGCUAGACGAUAGUCUAGCAGAAGGAGGAACAUGAGGAUCACCCAUGUGUCCUACCGG |  |  | 17.2 | 22.1
UGGUACUAGGGAGGAUAUGGGAAGAUACAUGAGGAUCACCCAUGUUUAAGAAUGCCGAGAGGCAACUAGAAGGCCCUAGUACCU | 1050 | 45.3 |  | 
CUUUUGUGAGGAUAUCAGUAGUAAUACAAUAGUAUUACUACUGAGAAGGCACAUGAGGAUCACCCAUGUUUCUC |  |  | 42.4 | 121
GCACGGUAUGUAGGAUAUGCAUAGCAUUGCUAUGCAGAAGGACAUGAGGAUCACCCAUGUAUGUAUUCCAUACUAAUCCCGUGU |  |  | 5.55 | 5.2
GUUUCGUCAGGAUAUGUGGCUUCGAUCGUGCGAAGAAGGCUACAGAAGGCACAUGAGGAUCACCCAUGUUCGUC |  |  |  | 34.6
GCCAUCGUAUGAGGAUAUGGCACCGAAACGGUGCCAGAAGGCAUGUCGAUAGACAUGAGGAUCACCCAUGUAUUAUCGAUGGCA | 107 | 31.3 |  | 
AGAGACUUGGGAGGAUAUGCCUGAUGGACACGGGCAGAAGGCCCAAACAUGAGGAUCACCCAUGUAUCUAAGCCCUGGAAGGGC | 310 | 20.6 |  | 
UGGGAGCGAUAGAAGGCCGGGUUUCACAUGAGGAUCACCCAUGUGCGGGCCCUCUGUUGAAGGCUGGAGGAUAUAUCGUGCGGA |  |  | 14.5 | 7.39
UCGGCGCGAGGAUAUACGUUUGCUUUUUUUCGUUUUUGUGUACAUGAGGAUCACCCAUGUAGAAGGCGCGCCGC |  |  | 15.2 | 22.4
